Source: PubChem BioAssay (several laboratories)
Compounds with a hit are over-represented: about 1.5% of the library has one in this group of screens.
T cell modulator – modulates CD8 T cell binding to vesicles. AID 2052. response (vesicle binding), % at 7 µM. hit rate 0.068% among 330,000. 2C CD8+ T cell-vesicle binding, flow cytometry; active compounds read low;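 active = response, share of CD8 T cells binding vesicles, and their 90th percentile fluorescence all below set limits, cut at about 80% in these data, passing the limit was not always enough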;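 also: values below 100% mean blocked vesicle binding to the CD8+ T cells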
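Also added: QL9-peptide-loaded Drosophila micro-vesicles bearing Ld, ICAM-1 and B7-1; Test system: purified 2C TCR transgenic mouse naive CD8+ T cells; Measured by: cytometric PE anti-B7-1 and Alexa647 anti-CD8 signals after 1% paraformaldehyde fixation; Timing: binding step 1.5 h, 37 °C, antibody labelling 20 min, ice.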
CHT allo act – human CHT allosteric activation. Q9GZV3. CHT-expressing cells, membrane potential dye, choline EC20; active compounds read high; LV-AA mutant CHT in HEK293 cells. B-score at 10 µM. hit rate 0.49% among 310,000. AID 488977;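 active = initial fluorescence not abnormally high and integrated response B-score, plate-corrected, over 3 SD above library mean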
Target sequence (Q9GZV3 whole entry, looked up): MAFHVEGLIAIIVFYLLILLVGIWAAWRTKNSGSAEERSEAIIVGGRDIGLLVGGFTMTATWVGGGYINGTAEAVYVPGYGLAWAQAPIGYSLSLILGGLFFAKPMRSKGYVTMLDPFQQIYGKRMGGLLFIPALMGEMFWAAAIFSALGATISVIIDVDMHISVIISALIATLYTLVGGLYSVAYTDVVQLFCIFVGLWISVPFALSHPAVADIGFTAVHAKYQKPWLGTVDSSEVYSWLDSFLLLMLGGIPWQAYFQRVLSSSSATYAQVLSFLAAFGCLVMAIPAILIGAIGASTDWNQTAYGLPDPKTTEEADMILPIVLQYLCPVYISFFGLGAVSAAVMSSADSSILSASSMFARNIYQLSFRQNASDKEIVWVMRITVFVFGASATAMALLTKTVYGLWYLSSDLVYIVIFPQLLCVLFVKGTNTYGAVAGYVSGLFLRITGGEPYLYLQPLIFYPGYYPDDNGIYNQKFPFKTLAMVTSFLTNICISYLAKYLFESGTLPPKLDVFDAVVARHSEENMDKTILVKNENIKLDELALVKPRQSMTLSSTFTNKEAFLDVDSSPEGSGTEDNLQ
CHT block – inhibits the human high affinity choline transporter; Q9GZV3; hit rate 0.86% among 310,000; B-score at 10 µM; CHT-expressing cells, membrane potential dye, choline response; active compounds read low;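 active = B-score over 3 SD under the library average, and starting fluorescence ratio not unusually high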;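 also: choline stimulus applied at its EC90 after an EC20 pre-addition; B-score computed on integrated fluorescence ratio after choline addition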
VLA-4 inh – inhibition in a human VLA-4 binding assay | P13612 | VLA-4 expressing cells, ligand binding flow cytometry | inhibition, % (about 7 µM as worked out from the volumes in the protocol) | hit rate 0.2% among 330,000 | AID 2557; in the data active = inhibition above about 50%
CHT act confirm – confirmation of human choline transporter (CHT) activators. shares compounds with CHT allo act. CHT-expressing cells, membrane potential dye fluorescence (FDSS); % of choline EC20–EC90 response window; HEK293 expressing CHT LV-AA mutant; choline added at its EC20. activation, % at 10 µM. hit rate 91% among 2,500;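 active = primary screen active, with duplicate mean activation above negative control mean plus 3 SD, cut at about 11% in these data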
HEK293 MP dye – CHT activator counter-screen hit in parental HEK293 cells | membrane potential dye fluorescence (FDSS); measured after EC20 choline addition | ratio readout change at 10 µM, hits read low | AID 623908 | hit rate 62% among 2,500 | shares compounds with CHT allo act;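 active = duplicate-averaged ratio beyond 3 SD from buffer wells, up or down, though filed actives are nearly all decreases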
Active calls of the source: *.

Results for COc1cccc(C(=O)N2CCN(C3CCN(Cc4ccccc4)CC3)CC2)c1OC ?
T cell modulator: 215.6; CHT allo act: inactive; CHT block: inactive; VLA-4 inh: 7.9

How did COc1ccc(N2CCc3c(C)nc4c(OC)cccc4c32)cc1 do in these assays?
T cell modulator: 389.7; CHT allo act: inactive; CHT block: inactive; VLA-4 inh: 17.4; CHT act confirm: 33.4*; HEK293 MP dye: -55.9*

What do the screens show for `CCCN(CC(=O)Nc1ccccc1C)C(=O)c1cccc(S(=O)(=O)N2CCc3ccccc3C2)c1`?
T cell modulator: 545.2; CHT allo act: 6.88*; CHT block: inactive; VLA-4 inh: 4.0; CHT act confirm: 6.1; HEK293 MP dye: inactive

What do the screens show for `C/C(=N/NC(=O)c1cnccn1)c1ccncc1`?
T cell modulator: 160.6; CHT allo act: 6.4*; CHT block: inactive; VLA-4 inh: 1.4; CHT act confirm: 48.7*; HEK293 MP dye: -40.3*

How did CNC(=S)N/N=C/c1ccc(-c2cc([N+](=O)[O-])ccc2Cl)o1 do in these assays?
T cell modulator: 104.0; CHT allo act: inactive; CHT block: inactive; VLA-4 inh: 2.4

What do the screens show for `N#C/C(=N\Nc1c(Cl)cccc1Cl)C(=O)NN`?
T cell modulator: 225.5; CHT allo act: 12*; CHT block: inactive; VLA-4 inh: -0.8; CHT act confirm: 19.1*; HEK293 MP dye: -40.4*

What do the screens show for `COc1ccc(C2=NCCc3cc(OC)c(OC)cc32)cc1`?
T cell modulator: 504.1; CHT allo act: 7.49*; CHT block: inactive; VLA-4 inh: 5.8; CHT act confirm: 26.9*; HEK293 MP dye: -92.4*

What do the screens show for `COc1ccc(N)c2c1C(=O)c1ccccc1C2=O`?
T cell modulator: 227.0; CHT allo act: 7.44*; CHT block: inactive; VLA-4 inh: 34.6; CHT act confirm: 47.9*; HEK293 MP dye: -53.9*

Results for N#C/C(=N\Nc1ccccc1)C(N)=S ?
T cell modulator: 174.9; CHT allo act: inactive; CHT block: inactive; VLA-4 inh: -0.7

What do the screens show for `CC/C(=C/c1sc2ccccc2[n+]1CC)SC`?
T cell modulator: 315.9; CHT allo act: 6.48*; CHT block: inactive; VLA-4 inh: -33.8; CHT act confirm: 50.5*; HEK293 MP dye: inactive

Results for CC(C)c1ccc(NC(=O)COC(=O)c2cc(=O)[nH]c3ccccc23)cc1 ?
T cell modulator: 168.1; VLA-4 inh: 13.1

How did COC(=O)c1ccc(CNC(=O)c2ccc3c(c2)S(=O)(=O)N=C2CCCCCN23)cc1 do in these assays?
T cell modulator: 311.6; VLA-4 inh: 11.5

What do the screens show for `COc1ccc(C(c2nnnn2CC2CCCO2)N2CCC(C(N)=O)CC2)cc1` (centres undefined)?
T cell modulator: 552.4; CHT allo act: inactive; CHT block: inactive; VLA-4 inh: 6.8; CHT act confirm: -0.9; HEK293 MP dye: inactive

Results for CCCn1c2c(c(=N)c3c1CCC3)CCCC2 ?
T cell modulator: 450.0; CHT allo act: 7.94*; CHT block: inactive; VLA-4 inh: 18.3; CHT act confirm: 49.7*; HEK293 MP dye: -71.7*

Results for CC(=O)c1cnc(Nc2nc(C)c3ccccc3n2)nc1C ?
T cell modulator: 551.6; CHT allo act: inactive; CHT block: inactive; VLA-4 inh: 10.1; CHT act confirm: 44.4*; HEK293 MP dye: -45.5*

What do the screens show for `CCn1nc(C)c(CNC(=O)c2ccc(OC3CCN(Cc4ccccn4)CC3)cc2)c1C`?
T cell modulator: 388.8; CHT allo act: inactive; CHT block: inactive; VLA-4 inh: 22.7

How did CCC(C)(C)n1nnnc1C(c1ccccc1)N1CCc2ccccc2C1 (centres undefined) do in these assays?
T cell modulator: 215.2; CHT allo act: 6.28*; CHT block: inactive; VLA-4 inh: -9.0; CHT act confirm: 32.0*; HEK293 MP dye: inactive

What do the screens show for `Cc1ccc(CN2CCSc3ccc(C(=O)NCc4cccnc4)cc32)cc1`?
T cell modulator: 301.1; CHT allo act: 6.91*; CHT block: inactive; VLA-4 inh: 7.3; CHT act confirm: 28.9*; HEK293 MP dye: inactive
